In ChEMBL document CHEMBL4513216, “Probing the Open Global Health Chemical Diversity Library for Multistage-Active Starting Points for Next-Generation Antimalarials” (ACS Infect Dis, 2020) one finds cytotoxicity data, which are given here for 96 compounds.

A short description of this data set: Toxicity liver stage against HepG2, at 10uM. In kind it is cell-based. Also on record: test concentration 10 uM, cell line HepG2-A16-CD81EGFP. Particulars: human, HepG2-A16-CD81EGFP cells; read-out: INHIBITION
The procedure, abridged: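 Uninfected HepG2-A16-CD81EGFP cells, 3 × 10^3 per well, 1536-well, plated on prespotted compound at 10 μM final, parasite-free screening media added to match infected plates; puromycin 10 μM positive, DMSO 0.5% negative; run in parallel with 48 h PbLuc assay at 37 °C, 5% CO2; viability by CellTiter-Glo luminescence, normalized to controls.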
With `Cc1ccc(CNC(=O)c2oc3ccccc3c2CN(C)C)n1C`, the cytotoxicity at 10 µM worked out at 0.521%.
In the case of `CCOc1cc(CNC(=O)NCc2nc(C)c(C)s2)ccn1`, the cytotoxicity at 10 µM is -2.49%.
For `OC(CN1CCN(Cc2cccnc2)CC1)c1cccs1` (stereo unspecified), the cytotoxicity at 10 µM is -5.62%.
To `CC(C)(C)c1n[nH]c(C2CN(Cc3ncc[nH]3)CCO2)n1` (stereo unspecified) belongs 3.01%.
To `CCCC(=O)N1CCCC1(C)c1nc(C)no1` (stereo unspecified) belongs 0.79%.
Regarding `O=C(CCn1ccnc1)N1CC[C@H](Oc2cccc(F)c2)[C@@H](O)CC1`, the cytotoxicity at 10 µM is -1.83%.
As to `c1ccc(Cc2noc(CN3CCCCC3Cn3cccn3)n2)cc1` (stereo unspecified), the cytotoxicity at 10 µM was -0.945%.
To `Cc1noc([C@]23COC[C@H]2CN(Cc2cc(C)on2)C3)n1` belongs 0.841%; to `Cc1cnn(Cc2cc(F)ccc2F)c1NC(=O)CNC(=O)C1CC1`, 2.3%; to `CC(C)Oc1ccc(C(=O)N2CCCCC2Cn2cccn2)cn1` (stereo unspecified), -14.9%.
To `CN(CCOc1cccc(F)c1)CC(=O)Nc1ccncc1` belongs 9.16%; to `CC(C)C(NC(N)=O)C(=O)NCc1ccc(N2CCCC2)nc1` (stereo unspecified), -16.9%; to `Cc1ccc(CN2CCC3(CC2)NC(=O)CC3c2ccccc2)s1` (stereo unspecified), -1.39%.
Regarding `COCCSc1ccc(-n2ccnc2)nn1`, the cytotoxicity at 10 µM was 6.11%.
To `COc1ccccc1N1CCC(CNCc2cccc(C#N)c2)C1` (stereo unspecified) belongs -5.21%; to `CN1CCc2nc(N(C)C)nc(N3CCC(O)CC3)c2C1`, -0.879%; to `CCS(=O)(=O)NC[C@]12COC[C@H]1CN(Cc1sccc1C)C2`, -75.2%.
For `Cc1cccc(-c2nccnc2C2CCCN(C)C2)c1` (stereo unspecified), the cytotoxicity at 10 µM was 0.83%.
To `Cc1ccc(CN2CC[C@H]3OCC[C@@H](C(=O)NC4CC4)[C@@H]3C2)o1` belongs 5.81%; to `O=C(NCc1nc(-c2ncccn2)no1)c1ccc(C2CCCO2)s1` (stereo unspecified), 0.774%; to `O=C(NCc1ccco1)[C@@H]1CCO[C@@H]2CCN(c3ncccn3)C[C@H]21`, -77.6%.
Regarding `OCCN1CCC(F)(F)C2(CCN(c3cnccn3)C2)C1` (stereo unspecified), the cytotoxicity at 10 µM came to 8.24%.
To `O=C(C[S+]([O-])c1ccc(F)c(F)c1)NCc1cc(F)cc(F)c1` (stereo unspecified) belongs 5.58%; to `O=C(C1CCCC1)N1CCCC(c2nc(O)cc(-c3ccncc3)n2)C1` (stereo unspecified), -16.9%; to `COCCN1C[C@@H]2CC[C@H]1CN(Cc1nc3ccccc3n1C)C2`, -11.2%.
To `CNc1nc(C(=O)N2CCC3(CCCN(CCOC)C3=O)C2)cs1` (stereo unspecified) belongs 7.55%.
To `CC(C)N(Cc1ccccn1)C(=O)CCC(=O)c1ccc(F)cc1F` belongs -0.535%.
As for `Cc1ccc(N2CCCC(NCc3ccc4c(c3)CCO4)C2)nn1` (stereo unspecified), the cytotoxicity at 10 µM was -16.1%.
To `Cc1cnn(CC2CCCCN2Cc2cc(C)on2)c1` (stereo unspecified) belongs -5.36%; to `c1cnc(N2C[C@H]3CCN(Cc4ccncc4)C[C@H]3C2)nc1`, -103%; to `CCc1nc(Cn2nc(C3CCNCC3)n(-c3ccccc3)c2=O)cs1`, -1.22%.
To `c1cncc(CN2CCCn3nnc(CN4CCCCC4)c3C2)c1` belongs 12.8%; to `CN(C)[C@@H]1CCN(C(=O)c2ccco2)[C@H]1Cc1cnn(C)c1`, -81.9%.
To `Cn1ccnc1CN1CCC2(COCCN(S(=O)(=O)C3CC3)C2)C1` (stereo unspecified) belongs 12.7%; to `Cc1cccc(C)c1Oc1ncccc1CNC(=O)C1(C)CCCNC1` (stereo unspecified), 0.687%.
On to `Cc1nc(-c2ccccc2)n(CC(=O)N(C(C)C)C(C)C)n1`, for which the cytotoxicity at 10 µM was -4.57%.
To `Cc1cc(C)n(CC2CCCCN2CCC(=O)Nc2cc(C)on2)n1` (stereo unspecified) belongs -1.03%; to `CN(C)C(=O)Cc1nc(CN2CCCCC2Cn2cncn2)cs1` (stereo unspecified), -0.868%; to `Cc1cc(C)n(CC2CCCN2Cc2ccc(F)cc2C#N)n1` (stereo unspecified), 7.77%.
To `CCn1c(C)nnc1SCCNC(=O)c1sc(C(C)C)nc1C` belongs -1.27%.
To `Cc1nc(C2CCCN2CCS(C)(=O)=O)no1` (stereo unspecified) belongs -5.07%; to `COCC(=O)N1C[C@H]2CNC[C@@]2(C(=O)NCc2nc(C)cc(C)n2)C1`, 14.7%.
With `CCCc1cc(N2CCC(NC3CCC(O)CC3)CC2)nc(C)n1` (stereo unspecified), the cytotoxicity at 10 µM is -4.35%.
Regarding `Cc1ccc(OCCCNC(=O)C(C)Sc2nncn2C)cc1` (stereo unspecified), the cytotoxicity at 10 µM is -45%.
As for `CN1CCC2(CC1)OC(C(=O)NCc1cccnc1)Cn1ccnc12` (stereo unspecified), the cytotoxicity at 10 µM was -87.3%.
To `CCc1noc(CN(CC)C(=O)CC2C(=O)NCCN2CC(C)(C)C)n1` (stereo unspecified) belongs 1.83%; to `Cc1cnc(C(=O)N2CCN(C(=O)CC(C)C)[C@@H]3CS(=O)(=O)C[C@@H]32)cn1`, -3.06%.
To `O=c1[nH][nH]c2cn(-c3ccc(Cl)cc3)c(=O)n12` belongs 6.45%; to `CCc1csc(C2CCCN(C(=O)c3cc(C4CC4)[nH]n3)C2)n1` (stereo unspecified), -1.22%; to `COC(=O)c1cc(C)nc(N2CCN(Cc3cc(C(C)C)no3)CC2)n1`, 3.29%.
`Cc1cnn(C2CCCN(C(=O)c3cc4nc(C)ccc4o3)C2)c1` (stereo unspecified): the cytotoxicity at 10 µM was determined as 2.22%.
Turning to `Cc1nccc(C2CCCCN2Cc2ccccc2)n1` (stereo unspecified), the cytotoxicity at 10 µM was -28.2%.
With `C1CCCN(C2CCCN(Cc3noc(C4CC4)n3)C2)CC1` (stereo unspecified), the cytotoxicity at 10 µM was -8.84%.
To `Cc1cccc(OC2CCN(C(=O)NCc3cc[nH]n3)CC2)c1C` belongs 7.41%.
As to `Cc1nc(CCNC(=O)C2CCN(C(C)C)CC2)sc1Cl`, the cytotoxicity at 10 µM is -8.06%.
`CCc1nnc2n1CCN(Cc1csc(-c3ccsc3)n1)C2`: the cytotoxicity at 10 µM was -17.5%.
To `Cc1nccn1CCC(=O)N1CCCN(c2ccccc2)CC1` belongs -6.08%; to `COCCn1ccc(=O)c(OCC(=O)Nc2ccccc2)c1C`, 3.72%.
To `O=C(CCc1cc2n(n1)CCCNC2)N1CCN(C2CCCC2)C(=O)C1` belongs 2.68%.
With `COCc1nc(C(=O)N2CCN(Cc3ccsc3)CC2)cs1`, the cytotoxicity at 10 µM was -0.684%.
To `COc1ccc(C(C)NC(=O)c2nn(C)c(C)c2Br)cc1` (stereo unspecified) belongs 9.18%; to `CCC(CC)NC(=O)c1ccc2nnc(C3CCN(S(C)(=O)=O)C3)n2c1` (stereo unspecified), 3.25%.
To `Cc1cc(CNC(=O)CC2CN(C(=O)OC(C)(C)C)C2)ccc1F` belongs 4.21%.
To `CC(=O)N1CCC(c2nccnc2Nc2ncc(C)s2)CC1` belongs 10.1%; to `CC(C)C1CN(c2ncccc2Cl)CCC(=O)N1Cc1ccc(F)cc1` (stereo unspecified), 2.41%.
On to `c1cnc(N2CCOCC3(CN(Cc4nccs4)CCO3)C2)nc1` (stereo unspecified), for which the cytotoxicity at 10 µM stood at 1.5%.
With `CCc1cc(N(C)Cc2ccncn2)n2nccc2n1`, the cytotoxicity at 10 µM was determined as 3.61%.
To `O=c1c(S(=O)(=O)N2CCCC2)cccn1Cc1c(F)cccc1Cl` belongs 0.814%.
On to `Cc1ccccc1OCCN1CCn2c(C)nnc2C1`, for which the cytotoxicity at 10 µM is -2.78%.
To `CC(CNC(=O)Nc1ccc(C#N)cc1)N1CCc2ccccc21` (stereo unspecified) belongs -5.71%; to `Brc1cnc(NCCCOCC2CCOCC2)nc1`, 16.8%; to `Cc1nc(C2CCN(C)CC2)cc(N2CCOc3ccc(Cl)cc3C2)n1`, -5.12%.
To `COCCCC(=O)NCc1cccc(NC(N)=O)c1` belongs 0.808%; to `CN(Cc1ccc2nsnc2c1)C(=O)Cn1ncc(N(C)C)cc1=O`, 3.67%.
As for `CCOCC(=O)N1CCCC2(CCN(c3ccccc3)C2=O)C1` (stereo unspecified), the cytotoxicity at 10 µM came out at 2.02%.
With `Cc1cc(C)n(CC(C)Nc2nc(C)nc3c2CCNC3)n1` (stereo unspecified), the cytotoxicity at 10 µM turned out to be 2.51%.
To `CCCc1n[nH]c(=O)n1[C@@H](CC)c1ccccc1` belongs -5.22%; to `Cc1ccc2c(c1)OC(C)CN2C(=O)Cc1ccc(C)nc1` (stereo unspecified), -44.2%; to `Cc1cccc(C(=O)N2C[C@@H]3CC[C@H](Oc4cccc(F)c4)[C@@H]3C2)n1`, -14.7%.
To `O=C1[C@H]2CN(S(=O)(=O)C3CC3)C[C@H]2CN1CC1CC1` belongs 1.8%; to `CCOC(=O)CNC(=O)c1cccnc1Oc1ccc(Cl)cc1`, 1.63%.
To `CNC(=O)CN1C(=O)CCC12CCCN(Cc1ccccc1F)C2` (stereo unspecified) belongs 4.76%; to `O=C1CO[C@H]2CCN(C(=O)c3ccc4c(c3)CCCC4)CC[C@@H]2N1`, 0.905%.
Turning to `COCC(=O)N1Cc2nc3c(C)c(-c4cccs4)nn3c(O)c2C1`, the cytotoxicity at 10 µM is -4.81%.
To `CCc1ccc(C(=O)N(c2cccnc2)C(C)C)cc1S(C)(=O)=O` belongs 2.62%.
In the case of `Cc1ccc(OCCCNC(=O)Cc2nc3ncccn3n2)cc1`, the cytotoxicity at 10 µM was -1.08%.
To `Cc1ccc(N2CCC3(CN(Cc4ccncc4)CCC3(F)F)C2)nn1` (stereo unspecified) belongs 28.6%; to `CC(C)c1ncc2c(n1)CN(Cc1cccc3c1OCCO3)CC2`, -4.34%; to `COc1ccc(F)cc1C(=O)C1CCCN(Cc2cnc(C)s2)C1` (stereo unspecified), 6.26%.
To `O=C1COc2cc(C(=O)NS(=O)(=O)c3cc(Cl)ccc3Cl)ccc2N1` belongs -7.96%.
To `Cc1nc(C)n(CC2CCCN2Cc2cn3cc(Cl)ccc3n2)n1` (stereo unspecified) belongs -16.7%; to `COCCOCC(=O)N1CCC(c2ccccc2F)C1` (stereo unspecified), -6.45%; to `Cc1nc(NC(=O)C(C)N2CCN(c3ncccn3)CC2)sc1C` (stereo unspecified), 4.79%.
Turning to `CCN1CCC(CNC(=O)C(c2ccc(F)cc2)N(C)C)(N(C)C)CC1` (stereo unspecified), the cytotoxicity at 10 µM was -0.288%.
To `CC(C)c1nc(CN2CCCC2Cn2cncn2)no1` (stereo unspecified) belongs -7.3%.
To `O=C(NC1CCCC1)c1nc2c(o1)CN(C(=O)CO)C2` belongs 10%.
